# Data: ChEMBL document CHEMBL1155561, “A new 2D-TLC bioautography method for the discovery of novel antifungal agents To control plant pathogens” (2000)
# Activity calls are given as the source filed them. The rule behind the calls is not given here.
# Tested on: Colletotrichum fragariae
# Assay: Antifungal activity against Colletotrichum fragariae assessed as zone of inhibition
# Format: functional
# Procedure, shortened: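 Direct 1D-TLC bioautography on glass-backed Si gel plates (activated 1 h at 100 °C). Standards were applied at […] from 5 µM ethanolic solutions (1 × 10-5 µmol/spot) and developed in 1:1 EtOAc/hexanes. Plates were sprayed three times with conidia (ca. 3 × 10^5/mL) in PDB with 0.1% agar and 0.1% Tween-80, then incubated at 24 °C with a 12 h photoperiod. Inhibition zones were measured after 4 days.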
Structure (SMILES),inhibition zone (IZ) [mm2],Activity
CC(=O)O.CCCCCCCCCCCCNC(=N)N [DODINE],20,–
CO/C=C(/C(=O)OC)c1ccccc1Oc1cc(Oc2ccccc2C#N)ncn1 [AZOXYSTROBIN],80,–
CC(C)Oc1cccc(NC(=O)c2ccccc2C(F)(F)F)c1,–,inactive
c1ccc2[nH]c(-c3cscn3)nc2c1,–,inactive
Nc1c(Cl)cc([N+](=O)[O-])cc1Cl [ALLISAN],80,–
O=[N+]([O-])c1c(Cl)c(Cl)c(Cl)c(Cl)c1Cl [PENTACHLORONITROBENZENE],5,–
COC(=O)NC(=S)Nc1ccccc1NC(=S)NC(=O)OC [THIOPHANATE METHYL],24,–
O=CNC(N1CCN(C(NC=O)C(Cl)(Cl)Cl)CC1)C(Cl)(Cl)Cl (stereo not given),–,inactive
C=CC1(C)OC(=O)N(c2cc(Cl)cc(Cl)c2)C1=O (stereo not given) [VINCLOZOLIN],48,–
COC(=O)Nc1nc2ccccc2[nH]1 [CARBENDAZIM],24,–
